Assay: Toxicity liver stage against HepG2, at 10uM
Assay type: cell-based
Set-up: test concentration 10 uM, cell line HepG2-A16-CD81EGFP
Settings: human, HepG2-A16-CD81EGFP cells; read-out: INHIBITION
Method in brief: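 Uninfected HepG2-A16-CD81EGFP cells, 3 × 10^3 per well, 1536-well, plated on prespotted compound at 10 μM final, parasite-free screening media added to match infected plates; puromycin 10 μM positive, DMSO 0.5% negative; run in parallel with 48 h PbLuc assay at 37 °C, 5% CO2; viability by CellTiter-Glo luminescence, normalized to controls.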

Structure (SMILES)	cytotoxicity at 10 µM [%]
CC1Cn2c(nc3c2c(=O)[nH]c(=O)n3C)O1 (stereo not drawn)	1.26
CC(C)(C)OCC1CN(Cc2cccs2)S(=O)(=O)c2cnccc2O1 (stereo not drawn)	2.89
CN1C[C@H](O)[C@]2(CCN(C(=O)NCc3ccccc3)C2)S1(=O)=O	4.53
CCCC(O)CN1CCC(=O)N(CC2CC2)Cc2cc3c(cc21)OCO3 (stereo not drawn)	-1.89
O=C(O)Cn1ccc(=O)c2ccc(Cl)cc21	-7.76
COCC(=O)N(Cc1ccc2cc[nH]c2c1)C1CC1	-5.54
CC(C)n1cc(C(=O)NC2CCS(=O)(=O)C2)c2ccccc2c1=O (stereo not drawn)	1.85
CC(C)c1sc(Cl)nc1C(=O)N1CCN(Cc2ccccc2)CC1	-2.7
CCCc1noc(C2CC(=O)N(Cc3ccccc3)C2)n1 (stereo not drawn)	-2.62
Cc1nc([C@H]2C[C@@H]3CCN(Cc4cnn(C)c4)C[C@H]3O2)sc1C	-1.96
CC(C)c1cc2c(O)nc(CSCC(=O)NCc3ccccn3)nc2s1	-5.29
COc1cc(Cl)c(C)cc1-n1nnc(C(=O)O)c1C	-8.29
COc1cc2ncn(CC(=O)NCCCN(C)C)c(=O)c2cc1OC	10
O=C1CC(c2ccccc2)c2c(n3ccsc3nc2=O)N1 (stereo not drawn)	-4.74
O=C(c1ccc(Cl)cc1)N1CCCn2nnc(Cn3cccn3)c2C1	-10.3
Clc1cccc(-n2cnnn2)c1N1CCCC1	9.35
Cc1nn(C)c2c(N3CCN(C(=O)c4ccccc4)CC3)ncnc12	10.9
CC1(c2[nH]ncc2C(N)=O)CCN(S(=O)(=O)c2ccccc2)CC1	-1.29
CN1CCN(c2nc(O)cc(Cc3ccccc3F)n2)CC1	-5.08
CCN1CCN(c2nc(O)cc(Cc3ccccc3F)n2)CC1	-1.83
Cc1nc2cc(C(=O)N3CCn4c(nnc4C4CC4)C3)ccc2s1	-1.41

Structure (SMILES)	cytotoxicity at 10 µM [%]
C[C@]12CCCCN(C(=O)c3ccccn3)[C@H]1CCCC(=O)N2	-20.1
Cc1n[nH]c(C)c1-c1cnc(C2CCN(S(C)(=O)=O)CC2)cn1	-1.57
CNc1cc(C)nc(C2CN(Cc3cncs3)CCO2)c1 (stereo not drawn)	-12.3
Cc1cc(-c2cnc(NC3CCCC3)nc2-c2ccc(C)o2)on1	-22.4
CC(=O)N1CCCC1c1cncc(Oc2ccc(F)cc2)n1 (stereo not drawn)	-15.8
Cc1ccc(C(=O)N2CCOC(c3nc(-c4ncccn4)no3)C2)cc1 (stereo not drawn)	-19.9
CC(C)(C)C(=O)N1CCC(c2nc(O)cc(-c3ccncc3)n2)CC1	-22
O=C(NCCc1nncn1C1CC1)C1(Cc2ccccc2)CCC1	7.87
COc1ccccc1CCNC(=O)CNCC1CN(C)CCO1 (stereo not drawn)	1.49
CC(C)(CNC(=O)Nc1cccc(-c2cccs2)c1)C(N)=O	-9.99
COCCN1CCC(NC(=O)NCC2(c3cccc(F)c3)CC2)C1 (stereo not drawn)	5.59
CCOCC(=O)Nc1ccc(-n2ccc(C(N)=O)n2)cc1	-5.27
CN(c1ccc2ccccc2c1)S(=O)(=O)c1cc(C(=O)O)cs1	1.2
Cc1ccc(-c2cc(CN3CCc4cnc(C)nc4C3)on2)cc1	4.88
N#Cc1ccc(C(=O)NCC2(N3CCOCC3)CCCC2)nc1	8.96
COCCN(CCOC)C(=O)c1cccc(Cn2nc(C)cc2C)c1	-8.22
COCc1nn(Cc2ccc(Cl)s2)c(=O)o1	1.97
COC(=O)N1CCC(NC(=O)CC(C)CCc2ccccc2)CC1 (stereo not drawn)	4.6
CCC(CC)c1cc(CNC(=O)N2CCOCC2CC)on1 (stereo not drawn)	-5.59
O=C1CN(Cc2nnc(-c3ccc(Br)cc3)o2)CCN1	2.55
NC(=O)CCOc1nc(-c2ccccc2Cl)no1	-1.64

Structure (SMILES)	cytotoxicity at 10 µM [%]
CCOCCCC(=O)NCc1cn2cc(Br)ccc2n1	2.73
CCc1cc(NCc2ccccc2CN2CCCC2)n2ncnc2n1	5.42
CCCN1CCN(C(=O)c2scnc2C)CC1	-0.73
O=C(NCCCOCC1CC1)Nc1cccnc1N1CCOCC1	5.55
CC(Oc1ccccc1C(F)(F)F)C(=O)NCC(N)=O (stereo not drawn)	-8.38
Cc1nc2ccccc2n1Cc1cc(C(=O)NC2CCOC2)no1 (stereo not drawn)	4.45
Cc1ccc(CNC(=O)CC2C(=O)NCCN2Cc2ccccc2C)s1 (stereo not drawn)	-7.98
COc1ccc2c(c1)OCC(Cc1ccnc(N)n1)C2 (stereo not drawn)	-0.651
CN(C)Cc1ccccc1CN(C)C(=O)c1ccoc1	-11.8
O=C(NC1CC(=O)N(C2Cc3ccccc3C2)C1)c1ccoc1 (stereo not drawn)	-2.4
Cc1ccc2[nH]c(-c3cn(C4CCNCC4)nn3)nc2c1C	-4.92
COC(=O)[C@@H](Nc1nc(C2CCCC2)nc2c1cnn2C)[C@@H](C)O	-50
COCCN(Cc1ccccc1Cl)C(=O)c1c(C)cc(C)[nH]c1=O	-5.6
Cc1ccc(Oc2ncccc2CNC2CCCCC2)cn1	-8.59
CCSCCC(=O)N1CCc2[nH]nc(COc3ccccc3)c2C1	-2.19
O=C(Cc1cc(F)cc(Cl)c1)N[C@@H]1CCNC[C@H]1O	-3.66
CCCn1cc(C(=O)NC(CC(=O)O)c2ccco2)c(C)n1 (stereo not drawn)	-61.4
O=C(C1CCC1)N1CCc2[nH]cnc2C12CCN(C1CCOCC1)CC2	-2.4
CN(C)c1nc(NCc2ccccc2Cn2cccn2)ncc1F	54.4
CC(C)c1cc(C(F)(F)F)n2nc(CCC(=O)O)nc2n1	5.97
COc1cccc(OC)c1C(=O)N1CCN(c2ccccc2F)CC1	-5.22

Structure (SMILES)	cytotoxicity at 10 µM [%]
Cc1cncc(C2CCCN(C(=O)c3c[nH]c(=O)[nH]c3=O)C2)n1 (stereo not drawn)	1.92
CCc1nc2n(n1)CC(NCc1cnn(-c3ccccc3)n1)CC2 (stereo not drawn)	-3.01
O=C(CN1CCOC(Cn2cccn2)C1)NCc1ccccn1 (stereo not drawn)	-6.73
CC(=O)N1CCN(C(=O)NCCc2ccc(Cl)s2)CC1	-11.6
CCOc1cccc(C(=O)N2CCC(c3n[nH]c(C4CC4)n3)CC2)c1	-16.8
CCc1ncncc1C(=O)N1CCN(Cc2c(C)noc2C)CC1	-13.8
Cc1nc(C)n(CC2CCCN2CC(=O)Nc2cc(C(C)C)no2)n1 (stereo not drawn)	-0.292
CN(CCc1ccc(F)cc1)Cc1nc2c(cnn2C)c(=O)[nH]1	-1.69
Cc1cc(C)n(C2CN(CC(=O)NCC(C)(C)N3CCOCC3)C2)n1	-3.42
Cn1cc(N2CCCC(NCc3cccc4c3OCCCO4)C2)cn1 (stereo not drawn)	-8.58
CCc1nc(C2CCCN2C(=O)CCCn2cccn2)no1 (stereo not drawn)	-13.1
CCN1CC(C(=O)NCc2ccccc2-n2cccn2)CC1=O (stereo not drawn)	3.2
Cc1n[nH]c(C2CN(C(=O)c3cc(C4CC4)[nH]n3)CCO2)n1 (stereo not drawn)	0.192
CCC(=O)NCCCn1c(-c2cccnc2C)cc2cccnc21	3.84
Cc1cc(Oc2ccccc2F)nc(C2CCCCN2)n1 (stereo not drawn)	8.44
Cn1cc(C(=O)N2CC[C@@H]3[C@@H]2CCN3Cc2cccnc2)cn1	3.06
Cc1ccc2c(n1)N(CCN(C)C)CCN(C(=O)c1ccc[nH]1)C2	6.59
CCN(C)c1ncnc2c1CCN(Cc1csc(C)n1)CC2	-1.13
Cn1cnc2c1C(COCC1CC1)CN(C(=O)Cc1ccsc1)C2 (stereo not drawn)	-2.67
CCC12CN3CC(CC)(CN(C1)C3c1[nH]c(=O)[nH]c(=O)c1C)C2=O (stereo not drawn)	12.5

Source: ChEMBL document CHEMBL4513216, “Probing the Open Global Health Chemical Diversity Library for Multistage-Active Starting Points for Next-Generation Antimalarials” (ACS Infect Dis, 2020)
